# Measured values: ChEMBL document CHEMBL4002602, “Design, Synthesis of Novel, Potent, Selective, Orally Bioavailable Adenosine A2A Receptor Antagonists and Their Biological Evaluation” (J Med Chem, 2017)
# Key:
# Adenosine receptor A2a = Adenosine receptor A2a (Homo sapiens, UniProt P29274); assay: Displacement of [3H]ZM241385 from human adenosine A2A receptor expressed in HEK293 cell membranes measured after 90 mins
# Outline: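 Competition binding on membranes from HEK-293 cells overexpressing human A1, A2A, A2B or A3, washed with ADA. Radioligands: [3H]-DPCPX 1 nM (A1), [3H]ZM241385 1 nM (A2A), [3H]-MRS-1754 1.6 nM (A2B), [3H]-HEMADO 2 nM (A3). Buffer was 50 mM Tris with EDTA and ADA; MgCl2 10 mM for A2A/A3; A2B at pH 6.5 with 5 mM MgCl2. Incubation 90 min at room temperature, then filtration. Nonspecific binding defined by NECA 100 μM. Ki values: mean of two experiments, triplicate points.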
# Adenosine receptor A2b [1] = biological target: T1, Adenosine receptor A2b (Homo sapiens, UniProt P29275); assay: Displacement of [3H]-MRS-1754 from human adenosine A2B receptor expressed in HEK293 cell membranes measured after 90 mins
# T1 sequence (P29275 whole entry): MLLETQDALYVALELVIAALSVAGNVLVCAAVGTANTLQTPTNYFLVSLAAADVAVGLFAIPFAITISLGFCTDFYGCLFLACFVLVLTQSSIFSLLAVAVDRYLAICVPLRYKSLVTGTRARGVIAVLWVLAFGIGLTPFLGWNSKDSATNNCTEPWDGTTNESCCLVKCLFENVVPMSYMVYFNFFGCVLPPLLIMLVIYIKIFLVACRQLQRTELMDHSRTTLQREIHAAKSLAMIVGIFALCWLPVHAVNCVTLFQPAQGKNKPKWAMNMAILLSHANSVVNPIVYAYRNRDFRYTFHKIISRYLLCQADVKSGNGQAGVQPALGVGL
# Cytochrome P450 1A2 = biological target: T2, Cytochrome P450 1A2 (Homo sapiens, UniProt P05177); assay: Inhibition of CYP1A2 in human liver microsomes at 5 to 25 uM using phenacetin as substrate preincubated for 5 mins with substrate followed by NADPH addition measured after 10 mins by LC-MS/MS analysis; type: ADME; conditions: microsomes, 10 min, 25 µM
# T2 sequence (P05177 whole entry): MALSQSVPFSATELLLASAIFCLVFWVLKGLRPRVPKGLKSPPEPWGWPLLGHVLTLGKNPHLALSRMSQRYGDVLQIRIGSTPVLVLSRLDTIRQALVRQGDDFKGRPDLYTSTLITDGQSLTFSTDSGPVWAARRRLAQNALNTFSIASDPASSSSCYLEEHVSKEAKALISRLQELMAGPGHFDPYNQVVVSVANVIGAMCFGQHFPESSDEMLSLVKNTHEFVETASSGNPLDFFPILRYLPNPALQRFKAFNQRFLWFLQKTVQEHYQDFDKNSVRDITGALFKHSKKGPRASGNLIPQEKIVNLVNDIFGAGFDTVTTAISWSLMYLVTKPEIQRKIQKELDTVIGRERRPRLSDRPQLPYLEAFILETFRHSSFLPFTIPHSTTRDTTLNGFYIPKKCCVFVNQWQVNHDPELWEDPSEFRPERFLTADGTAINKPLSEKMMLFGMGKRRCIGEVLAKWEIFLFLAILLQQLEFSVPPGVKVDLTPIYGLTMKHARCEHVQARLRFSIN
# hERG (KCNH2) [2] = biological target: T3, hERG (KCNH2) (Homo sapiens, UniProt Q12809); assay: Inhibition of [3H]-astemizole binding to human ERG at 10 uM after 2 hrs by liquid scintillation counting method relative to control; conditions: probe [3H]-astemizole
# T3 sequence (Q12809 whole entry): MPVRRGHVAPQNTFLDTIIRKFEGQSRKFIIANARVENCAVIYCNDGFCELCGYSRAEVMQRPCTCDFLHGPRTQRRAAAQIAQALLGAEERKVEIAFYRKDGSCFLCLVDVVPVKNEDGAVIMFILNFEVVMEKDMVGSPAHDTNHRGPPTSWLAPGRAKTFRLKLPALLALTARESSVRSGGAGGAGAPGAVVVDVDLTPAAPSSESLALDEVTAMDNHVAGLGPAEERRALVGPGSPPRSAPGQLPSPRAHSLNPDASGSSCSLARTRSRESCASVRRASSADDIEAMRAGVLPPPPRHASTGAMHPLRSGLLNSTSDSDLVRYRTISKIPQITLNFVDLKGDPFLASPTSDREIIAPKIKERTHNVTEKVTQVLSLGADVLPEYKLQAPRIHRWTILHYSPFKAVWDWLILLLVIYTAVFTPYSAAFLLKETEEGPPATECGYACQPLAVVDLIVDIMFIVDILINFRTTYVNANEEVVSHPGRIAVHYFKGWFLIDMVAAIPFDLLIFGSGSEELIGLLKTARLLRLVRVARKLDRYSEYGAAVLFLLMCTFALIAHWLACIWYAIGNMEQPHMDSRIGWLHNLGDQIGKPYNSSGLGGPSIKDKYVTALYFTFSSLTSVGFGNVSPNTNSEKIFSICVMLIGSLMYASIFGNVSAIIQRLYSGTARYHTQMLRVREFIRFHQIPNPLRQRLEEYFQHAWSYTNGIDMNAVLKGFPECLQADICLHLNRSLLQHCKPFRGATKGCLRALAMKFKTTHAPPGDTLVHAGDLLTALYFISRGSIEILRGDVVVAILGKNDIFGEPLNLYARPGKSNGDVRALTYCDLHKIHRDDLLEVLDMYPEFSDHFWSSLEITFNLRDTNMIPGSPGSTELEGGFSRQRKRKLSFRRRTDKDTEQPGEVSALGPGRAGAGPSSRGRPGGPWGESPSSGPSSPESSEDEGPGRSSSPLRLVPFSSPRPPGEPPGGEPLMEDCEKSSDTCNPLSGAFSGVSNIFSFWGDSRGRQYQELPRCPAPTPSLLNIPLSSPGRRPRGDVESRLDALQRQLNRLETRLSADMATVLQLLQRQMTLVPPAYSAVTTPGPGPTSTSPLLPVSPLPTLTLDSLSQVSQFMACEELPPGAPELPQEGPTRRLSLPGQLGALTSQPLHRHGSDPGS
# [3] = AUC (0 to t) in Wistar rat at 10 mg/kg administered via oral gavage by LC/MS/MS analysis; type: ADME, organism-based; conditions: in vivo
# Outline: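 Male Wistar rats (230 ± 15 g), fasted overnight with water available, given a single oral suspension in 1% Tween 80 and 0.5% NaCMC (1 mg/mL, 10 mL/kg). Serial blood sampling (n=3/time point) at 0.25–24 h into K2EDTA. Plasma proteins precipitated with acetonitrile, then LC/MS/MS. AUC0-t by non-compartmental analysis of individual animals.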
# [4] = Volume of distribution at steady state in Wistar rat at 3 mg/kg, iv by LC/MS/MS analysis; type: ADME, organism-based; conditions: in vivo, read-out: Vdss
# Outline: (§1)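 Male Wistar rats (230 ± 15 g), fasted overnight, given 3 mg/kg IV via tail vein as a solution (0.6 mg/mL, 5 mL/kg) in NMP-based vehicles with acetate buffer pH 4.2. Serial plasma sampling (K2EDTA) from 0.008 to 24 h. Acetonitrile precipitation, then LC/MS/MS. Non-compartmental analysis per animal; mean of n=4.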
# [5] = Clearance in Wistar rat at 3 mg/kg, iv by LC/MS/MS analysis; type: ADME, organism-based; conditions: in vivo; outline: as §1
# [6] = Elimination half-life in Wistar rat at 3 mg/kg, iv by LC/MS/MS analysis; type: ADME, organism-based; conditions: in vivo, read-out: beta t1/2 (converted); outline: as §1
# [7] = Oral bioavailability in Wistar rat at 10 mg/kg administered via gavage by LC/MS/MS analysis; type: ADME, organism-based; conditions: in vivo
# Outline: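 Fasted male Wistar rats given 10 mg/kg PO as a suspension in 1% Tween 80, 0.5% w/v NaCMC. Serial plasma sampling (K2EDTA) at 0.25–24 h, acetonitrile precipitation, LC/MS/MS. Non-compartmental analysis per animal; bioavailability calculated against the 3 mg/kg IV group; mean of n=4.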
# [8] = Equilibrium aqueous solubility of the compound at pH 4 after 4 hrs; type: physicochemical; conditions: aqueous medium
# Cytochrome P450 2C19 = Cytochrome P450 2C19 (Homo sapiens, UniProt P33261); assay: Inhibition of CYP2C19 in human liver microsomes at 5 to 25 uM using (S)mephenytoin as substrate preincubated for 5 mins with substrate followed by NADPH addition measured after 40 mins by LC-MS/MS analysis; type: ADME; conditions: microsomes, 40 min, 25 µM
# Sequence of Cytochrome P450 2C19 (P33261 whole entry): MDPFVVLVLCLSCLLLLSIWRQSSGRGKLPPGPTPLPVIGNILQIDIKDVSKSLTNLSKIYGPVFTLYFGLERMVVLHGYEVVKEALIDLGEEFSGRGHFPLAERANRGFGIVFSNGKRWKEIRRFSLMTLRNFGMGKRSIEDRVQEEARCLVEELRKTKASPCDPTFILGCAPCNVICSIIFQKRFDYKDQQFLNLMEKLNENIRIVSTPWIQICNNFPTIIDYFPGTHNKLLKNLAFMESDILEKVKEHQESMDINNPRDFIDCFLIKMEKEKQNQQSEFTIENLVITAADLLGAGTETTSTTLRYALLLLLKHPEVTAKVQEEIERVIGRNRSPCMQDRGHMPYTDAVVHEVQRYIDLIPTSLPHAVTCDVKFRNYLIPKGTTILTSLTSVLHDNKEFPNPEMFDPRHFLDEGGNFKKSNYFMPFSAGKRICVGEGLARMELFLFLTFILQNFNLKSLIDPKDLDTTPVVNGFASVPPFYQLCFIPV
# Adenosine receptor A2b [9] = biological target: T1, Adenosine receptor A2b; assay: Antagonist activity at human adenosine A2B receptor expressed in HEK293 cell membranes assessed as decrease in NECA/forskolin-induced cAMP level pretreated for 15 mins followed by agonist addition for 15 mins and subsequent forskolin stimulation measured after 30 mins; type: functional, cell-based
# hERG (KCNH2) [10] = biological target: T3, hERG (KCNH2); assay: Inhibition of [3H]-astemizole binding to human ERG at 30 uM after 2 hrs by liquid scintillation counting method relative to control; conditions: probe [3H]-astemizole
# [11] = Half-life in rat hepatocytes at 1 uM by LC-MS/MS analysis; type: ADME, cell-based, Hepatocyte
# [12] = Metabolic stability in rat hepatocytes assessed as parent compound remaining at 1 uM measured at 60 mins post dose by LC-MS/MS analysis; type: ADME, cell-based, Hepatocyte; conditions: read-out: Stability
# HepG2 = assay: Cytotoxicity against human HepG2 cells; type: cell-based
# CYP2D6 = CYP2D6 (Homo sapiens, UniProt P10635); assay: Inhibition of CYP2D6 in human liver microsomes at 5 to 25 uM using dextromethorphan as substrate preincubated for 5 mins with substrate followed by NADPH addition measured after 10 mins by LC-MS/MS analysis; type: ADME; conditions: human liver microsomes, probe dextromethorphan
# Sequence of CYP2D6 (P10635 whole entry): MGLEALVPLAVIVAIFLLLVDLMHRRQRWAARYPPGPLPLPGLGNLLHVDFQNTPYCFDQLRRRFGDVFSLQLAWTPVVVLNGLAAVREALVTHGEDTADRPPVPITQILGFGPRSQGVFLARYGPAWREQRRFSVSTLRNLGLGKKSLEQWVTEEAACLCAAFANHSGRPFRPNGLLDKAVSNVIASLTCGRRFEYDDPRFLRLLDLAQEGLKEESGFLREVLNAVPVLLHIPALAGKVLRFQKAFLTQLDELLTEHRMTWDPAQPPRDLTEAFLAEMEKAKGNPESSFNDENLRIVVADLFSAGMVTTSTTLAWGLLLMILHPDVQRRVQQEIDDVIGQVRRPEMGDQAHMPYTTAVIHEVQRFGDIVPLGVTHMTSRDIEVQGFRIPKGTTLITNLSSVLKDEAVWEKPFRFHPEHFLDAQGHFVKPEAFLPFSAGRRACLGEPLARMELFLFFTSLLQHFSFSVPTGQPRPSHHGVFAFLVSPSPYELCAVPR
# CYP3A = CYP3A (Homo sapiens, UniProt P08684+P20815+P24462+Q9HB55); assay: Inhibition of CYP3A in human liver microsomes at 5 to 25 uM using testosterone as substrate preincubated for 5 mins with substrate followed by NADPH addition measured after 10 mins by LC-MS/MS analysis; type: ADME; conditions: human liver microsomes, probe testosterone
# Sequence of Adenosine receptor A2a (P29274 whole entry): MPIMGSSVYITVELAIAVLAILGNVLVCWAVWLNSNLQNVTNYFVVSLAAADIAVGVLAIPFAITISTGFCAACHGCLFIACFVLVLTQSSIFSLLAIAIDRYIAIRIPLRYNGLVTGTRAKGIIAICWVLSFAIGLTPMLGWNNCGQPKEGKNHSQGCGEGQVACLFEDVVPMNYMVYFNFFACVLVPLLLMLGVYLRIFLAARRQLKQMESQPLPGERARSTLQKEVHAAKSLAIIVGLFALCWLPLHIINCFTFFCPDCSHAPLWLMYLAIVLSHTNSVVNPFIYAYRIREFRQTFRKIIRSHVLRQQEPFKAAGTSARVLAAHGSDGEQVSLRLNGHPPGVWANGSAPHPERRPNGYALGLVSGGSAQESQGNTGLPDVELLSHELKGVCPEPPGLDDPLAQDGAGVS
SMILES,Ki (Adenosine receptor A2a) [nM],Ki (Adenosine receptor A2b [1]) [nM],inhibition (INH) (Cytochrome P450 1A2),AUC(0-t) [3] [µM·h],Vd [4] [L/kg],clearance [5] [mL/min/kg],half-life [6] [h],bioavailability [7] [%],solubility thermodynamic at 4 h [8] [µM],inhibition (INH) (Cytochrome P450 2C19),Ki (Adenosine receptor A2b [9]) [nM],half-life at 1 µM [11] [h],"remaining at 1 h, 1 µM [12] [%]",IC50 at 10 min (CYP2D6) [nM],IC50 at 10 min (CYP3A) [nM],"inhibition at 2 h, 10 µM (hERG (KCNH2) [2]) [%]","inhibition at 2 h, 30 µM (hERG (KCNH2) [10]) [%]",IC50 (HepG2) [nM]
COc1ccc(N2CCOCC2)c2sc(NC(=O)C(C)(C)Oc3ccc(F)c(F)c3)nc12,6.4,5000,Not Active,6.2,2.1,10.2,5.5,17,< 6,Not Active,,,,,,< 5,,
COc1ccc(N2CCOCC2)c2sc(NC(=O)C3(C)CCC(C)(O)CC3)nc12 (stereo unspecified),8.6,500,,7.8,1.5,32,0.6,63,111,,2000,> 1,88,> 25000,> 25000,,26,> 100000
CCN(CC)C1CCC(C)(C(=O)Nc2nc3c(OC)ccc(N4CCOCC4)c3s2)CC1 (stereo unspecified),2.1,500,,5.5,6.1,37.2,2.4,61,1810,,650,> 1,89,> 50000,> 50000,13,18,> 100000

# Now from value to compound, other results behind:
Ki (Adenosine receptor A2a) [nM],Ki (Adenosine receptor A2b [1]) [nM],inhibition (INH) (Cytochrome P450 1A2),AUC(0-t) [3] [µM·h],Vd [4] [L/kg],clearance [5] [mL/min/kg],half-life [6] [h],bioavailability [7] [%],solubility thermodynamic at 4 h [8] [µM],inhibition (INH) (Cytochrome P450 2C19),Ki (Adenosine receptor A2b [9]) [nM],half-life at 1 µM [11] [h],"remaining at 1 h, 1 µM [12] [%]",IC50 at 10 min (CYP2D6) [nM],IC50 at 10 min (CYP3A) [nM],SMILES,"inhibition at 2 h, 10 µM (hERG (KCNH2) [2]) [%]","inhibition at 2 h, 30 µM (hERG (KCNH2) [10]) [%]",IC50 (HepG2) [nM]
13,10000,Not Active,1.5,1.4,15,6.3,6,< 6,Not Active,,,,,,COc1ccc(N2CCOCC2)c2sc(NC(=O)C(C)(C)Oc3ccc(F)cc3)nc12,< 5,,
3.4,1400,Not Active,12,2.1,6.6,5.4,21.7,< 6,Not Active,2000,,,,,COc1cnc(N2CCOCC2)c2sc(NC(=O)C(C)(C)Oc3ccc(F)cc3)nc12,< 10,< 10,
